Test results taken from ChEMBL document CHEMBL1125843, “Electron-deficient isoalloxazines: model systems for disulfide prodrug formation” (J Med Chem, 1991).

Experiments:
Type in all cases: ADME
[1] = General acid and general base rate constant (10e4kA-) required for the formation of m-nitrothiophenol disulfide.
Procedure, shortened: (§1)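 Isoalloxazine-catalyzed oxidation of m-nitrothiophenol to its disulfide was quantified by HPLC in phosphate buffer (0.08-0.4 M, pH 7-9) with ionic strength held at 0.4 M (KCl). Isoalloxazine stocks in dry methanol/dichloromethane were diluted into aqueous-methanolic reactions. At fixed pH, k_obs/[mNTP] was plotted against buffer base fraction. The slopes were then plotted against [AH]/[A−] to give k_AH (slope) and k_A− (intercept). Values are the mean of two determinations.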

[2] = […] rate constant (10e7kAH) required for the formation of m-nitrothiophenol disulfide.; procedure, shortened: as §1
[3] = Spontaneous rate constant (10e6 ko) required for the formation of m-nitrothiophenol disulfide.; procedure, shortened: as §1

Row | kA- [1] | kAH [2] | k'o [3] | Structure (SMILES)
1 | 2.3 M⁻¹ s⁻¹ | 131.7 M⁻¹ s⁻¹ | 4.6 M⁻¹ s⁻¹ | Cn1c2nc(=O)n(CCCCCCCCS)c(=O)c-2nc2ccc(C#N)cc21
2 | 0.1 M⁻¹ s⁻¹ | 6.8 M⁻¹ s⁻¹ | 3 M⁻¹ s⁻¹ | O=c1nc2n(-c3ccccc3)c3ccccc3nc-2c(=O)n1CCCCCCCCS
